Calls of active or inactive are those of the source. The calls are words filed in the database; no cut-off is given here.

Data set [1] relates to Thoracic aorta. The data set can be described thus: Vasorelaxant activity in CD-1 mouse thoracic aorta rings assessed as inhibition of L-phenylephrine-induced contraction. It is filed as functional, tissue-based. Conditions: CD-1, Thoracic aorta. Summed up:
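Isolated aortic rings precontracted with phenylephrine (1 µM). Cumulative concentration–response curves of each donor (10 nM–300 µM) or DMSO vehicle. EC50 taken from the curves.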

Data set [2] is described as follows: Drug metabolism in PBS buffer assessed as H2S release by measuring time required for 50% of maximum H2S release at steady state at 1 mM after 30 mins in presence of 4 mM L-cysteine by amperometric method. It is filed as physicochemical. Conditions: 0.5 h, 1000 µM. Summed up:
(§1)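 Amperometric real-time H2S detection at room temperature in assay buffer (10x PBS diluted 1:10 in distilled water). Donor added from DMSO stock to a final 1 mM, 1% DMSO, with 4 mM L-cysteine added where the protocol required. Recorded for 30 min. Curves computer-fitted. TCM50 is the time to reach ½ Cmax. Mean ± SE of 5 experiments.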

Data set [3] concerns Thoracic aorta. The data set can be described thus: Vasorelaxant activity in CD-1 mouse thoracic aorta rings assessed as inhibition of L-phenylephrine-induced contraction at 100 uM relative to control. It is filed as functional. The settings on record: CD-1, Thoracic aorta. Summed up:
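Isolated aortic rings precontracted with phenylephrine (1 µM). Cumulative donor concentrations (10 nM–300 µM) or DMSO vehicle. Emax is the maximal relaxation obtained.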

Data set [4] can be described thus: Drug level in pH 7.4 PBS buffer treated with 2,4-Diphenyl-1,2,4-thiadiazoline-3,5-dione at 0.5 mmol after 5 to 60 mins in presence of glutathione by ESI-MS analysis. Format: physicochemical.
Data set [5] is described as follows: Drug level in pH 7.4 PBS buffer treated with 2,4-Diphenyl-1,2,4-thiadiazoline-3,5-dione at 0.5 mmol after 5 to 60 mins in presence of cysteine by HPLC-MS analysis. It is filed as physicochemical.
Data set [6] can be described thus: Drug metabolism in PBS buffer assessed as H2S release by measuring time required for 50% of maximum H2S release at steady state at 1 mM after 30 mins by amperometric method. It is filed as physicochemical. The settings on record: 0.5 h, 1000 µM. Summed up:
as §1

Data set [7] deals with Thoracic aorta. Kind of data set: Vasorelaxant activity in CD-1 mouse endothelium denuded thoracic aorta rings assessed as inhibition of L-phenylephrine-induced contraction. It is filed as functional, tissue-based.
Data set [8] can be described thus: Drug metabolism in water at 0.5 mmol after 5 to 60 mins by ESI-MS analysis. Conditions: buffer. It is filed as physicochemical.
The nature of data set [9]: Stability in pH 7.4 PBS buffer at 0.5 mmol after 5 mins in presence of cysteine by HPLC analysis. Format: physicochemical. Conditions: PBS buffer with cysteine, read-out: Stability.
The nature of data set [10]: Drug metabolism in pH 7.4 PBS buffer at 0.5 mmol after 5 to 60 mins in presence of S-methyl cysteine by ESI-MS analysis. It is filed as physicochemical.
The nature of data set [11]: Stability in pH 7.4 PBS buffer at 0.5 mmol after 30 mins in presence of cysteine by HPLC analysis. Conditions: PBS buffer with cysteine, read-out: Stability. It is filed as physicochemical.
The nature of data set [12]: Drug metabolism in pH 7.4 PBS buffer assessed as phenyl(phenylcarbamoyl)carbamothioic S-acid formation at 0.5 mmol after 5 to 60 mins in presence of cysteine by HPLC-MS analysis. Format: physicochemical.

A word on the EC50: it is the concentration needed to bring the measured effect to its halfway point. By Emax is commonly meant the maximal effect, on the per cent scale that the assay sets. For `COc1ccc(-n2sc(=O)n(-c3ccc(Cl)cc3)c2=O)cc1`, in the data set with Thoracic aorta [1], the EC50 was 2100 nM. Besides, the Time in data set [2] is on record as 15.36 min. In the data set with Thoracic aorta [3], the maximal effect (Emax) at 100 µM was 98.6%.

On to `N[C@@H](CCC(=O)N[C@@H](CSSC(=O)N(C(=O)Nc1ccccc1)c1ccccc1)C(=O)NCC(=O)O)C(=O)O`, for which, in data set [4], the Drug metabolism result is given as “Metabolite_Detected”.

As to `O=C(S)N(C(=O)Nc1ccccc1)c1ccccc1`, in data set [5], the Drug metabolism result is reported as “Metabolite_Detected”.

Take `NC(CSSC(=O)N(C(=O)Nc1ccccc1)c1ccccc1)C(=O)O` (centres undefined): in data set [5], the Drug metabolism result was “Metabolite_Detected”.

`COc1ccc(-n2sc(=O)n(C3CCCCC3)c2=O)cc1`: the EC50 in the data set with Thoracic aorta [1] was 1900 nM. For the same molecule, the Time in data set [2] was found to be 13.93 min. In addition, the Emax at 100 µM with Thoracic aorta [3] turned out to be 97.7%.

As for `O=c1sn(-c2ccccc2)c(=O)n1Cc1ccccc1`, the Time is listed as 9.56 min in [6] and 11.4 min in [2].

As for `Cc1ccc(-n2sc(=O)n(-c3ccccc3)c2=O)cc1`, in the data set with Thoracic aorta [1], the EC50 amounted to 1300 nM. In data set [2], the Time was found to be 13.84 min. In the data set with Thoracic aorta [3], the Emax at 100 µM is 94.5%.

For `O=c1sn(-c2ccc(F)cc2)c(=O)n1-c1ccccc1`, in the data set on Thoracic aorta [1], the EC50 was 3900 nM. The Time in data set [2] turned out to be 9.52 min. The Emax at 100 µM with Thoracic aorta [3] was 94.3%.

For `O=c1sn(-c2ccccc2)c(=O)n1-c1ccccc1`, the inhibition result in the data set with Thoracic aorta [7] is “Active”. Moreover, in the data set on Thoracic aorta [1], the EC50 came to 1700 nM. The Drug metabolism result is “Metabolite_Notdetected” in [8], “Metabolite_Notdetected” in [10] and “Metabolite_Detected” in [12]. Besides, in [9], the remaining at 5 min, 0.5 mmol was determined as 82%. Moreover, the Time in [2] came to 12.01 min. For the same molecule, the remaining at 0.5 h, 0.5 mmol in data set [11] turned out to be 15%. Besides, the Emax at 100 µM in the data set on Thoracic aorta [3] was found to be 99.7%.

Turning to `NC(CSSCC(N)C(=O)O)C(=O)O` (centres undefined), the Drug metabolism entry in data set [5] is given as “Metabolite_Detected”.

With `COc1ccc(-n2sc(=O)n(-c3ccccc3)c2=O)cc1`, the EC50 in the data set with Thoracic aorta [1] was 1600 nM. Besides, in data set [2], the Time amounted to 13.25 min. The Emax at 100 µM with Thoracic aorta [3] was determined as 100%.

For the molecule `O=C(Nc1ccccc1)Nc1ccccc1` [DIPHENYLUREA], in data set [5], the Drug metabolism result is given as “Metabolite_Detected”.

Take `COc1ccc(-n2sc(=O)n(-c3ccc(OC)cc3)c2=O)cc1`: the EC50 with Thoracic aorta [1] came out at 3000 nM. Further, the Time in [2] is on record as 14.8 min. Moreover, in the data set on Thoracic aorta [3], the Emax at 100 µM was found to be 95%.

Regarding `COc1ccc(-n2sc(=O)n(-c3ccc(C)cc3)c2=O)cc1`, the EC50 with Thoracic aorta [1] turned out to be 1500 nM. In addition, the Time in data set [2] was found to be 13.25 min. Besides, the Emax at 100 µM with Thoracic aorta [3] was determined as 99%.

On to `COc1ccc(-n2sc(=O)n(Cc3ccccc3)c2=O)cc1`, for which the Time is 13.46 min in [6] and 15.75 min in data set [2].

Source of the values: ChEMBL document CHEMBL4130551, “1,2,4-Thiadiazolidin-3,5-diones as novel hydrogen sulfide donors” (Eur J Med Chem, 2018).
